Measurements collected from several papers.
Lines come from different studies, so protocols differ.
Cell line: HeLa
Observed: cell growth or viability

SMILES | technique | time | IC50
COc1cc(C#CC#Cc2cc(OC)cc(OC)c2)cc(OC)c1 | MTT | 24 h | 4.51 µg/mL
O=c1[nH]cc(F)c(=O)[nH]1 | – | 72 h | 0.54 µM
COc1cc(OC)c2c(=O)cc(-c3ccc(Br)cc3)oc2c1 | MTT | 48 h | 85.8 µM
C[C@@H](O)C(=O)CCCCCCC(=O)Nc1ccccc1 | XTT | – | > 50 µM
Cc1c(O)c(=O)ccn1CCO | MTT | 72 h | ≥ 100 µM
COc1ccc(C(=O)O[C@@H]2CN3Cc4c(cc5c(c4OC)OCO5)[C@@]24C=C[C@H](OC)C[C@@H]34)cc1OC | WST-1 | 48 h | 4.8 µM
CC(C)(C)OCC1NC(=O)C(C(=O)NC(C(=O)NC2C(=O)N3C2SC(C)(C)C3C(=O)O)c2ccccc2)=C1O (centres unmarked) | ATP luminescence | 48 h | 106 µg/mL
COc1cc(C)c(-c2c(C)cc(OC)c3c(=O)cc(-c4cccc(Br)c4)oc23)c2oc(-c3cccc(Br)c3)cc(=O)c12 | MTT | 48 h | > 100 µM
CC1(C)SC2C(NC(=O)C(NC(=O)C3=C(O)C(Cc4ccccc4)NC3=O)c3ccccc3)C(=O)N2C1C(=O)O (centres unmarked) | ATP luminescence | 48 h | 122 µg/mL
COc1cc(C)cc2oc(-c3ccc(Br)cc3)cc(=O)c12 | MTT | 48 h | > 100 µM
C=CCNC1=C2C[C@@H](C)C[C@H](OC)[C@H](O)[C@@H](C)/C=C(\C)[C@H](OC(N)=O)[C@@H](OC)/C=C\C=C(/C)C(=O)NC(=CC1=O)C2=O | MTT | – | 0.159 µM
CC1(C)SC2C(NC(=O)C(NC(=O)C3=C(O)CN(c4ccccc4)C3=O)c3ccccc3)C(=O)N2C1C(=O)O (centres unmarked) | ATP luminescence | 48 h | 87 µg/mL
COc1cccc2c1C(=O)c1c(O)c3c(c(O)c1C2=O)C[C@@](O)(C(=O)CO)C[C@@H]3O[C@H]1C[C@H](N)[C@H](O)[C@H](C)O1 | MTT | 24 h | 1.2 µM
CC1(C)S[C@@H]2[C@H](NC(=O)C(C(=O)O)c3ccccc3)C(=O)N2[C@H]1C(=O)O (some centres unmarked) | ATP luminescence | 48 h | 76.2 µg/mL
COc1cc(OC)c2c(=O)cc(-c3ccccc3Br)oc2c1 | MTT | 48 h | > 100 µM
CC1(C)SC2C(NC(=O)C(NC(=O)C3=C(O)C(Cc4ccc(F)cc4)NC3=O)c3ccccc3)C(=O)N2C1C(=O)O (centres unmarked) | ATP luminescence | 48 h | 123 µg/mL
Oc1c(I)cc(I)c2cccnc12 | MTT | 48 h | > 100 µM
NCCOc1cc(C(=O)Nc2cc(OCCN3CCCC3)c3ccccc3n2)nc(C(=O)Nc2cc(OCCN3CCCC3)c3ccccc3n2)c1 | ATP luminescence | 72 h | 0.3 µM
CC1(C)CC[C@]2(C(=O)O)CC[C@]3(C)C(=CC[C@@H]4[C@@]5(C)CC[C@H](O)C(C)(C)[C@@H]5CC[C@]43C)[C@@H]2C1 | MTT | 48 h | 34.8 µM
COc1nc(OCc2cccc(-c3ccccc3)c2C)ccc1CNCCNC(C)=O | MTT | – | 3.6 µM
CCCCCCC#CC#CCCCCCC | MTT | 24 h | 36 µg/mL
COc1ccc(-c2cc(=O)c3c(OC)cc(C)cc3o2)cc1 | MTT | 48 h | 28.4 µM

SMILES | technique | time | IC50
Cc1ccc2c(Br)cc(Br)c(O)c2n1 | MTT | 48 h | > 150 µM
COc1cc(OC)c2c(=O)cc(-c3ccccc3)oc2c1 | MTT | 48 h | 73.7 µM
Oc1c(I)cc(Cl)c2cccnc12 | MTT | 48 h | 70.2 µM
COc1ccc2oc(C(=O)c3ccccc3)cc2c1-c1ccccc1 | – | – | > 50 µM
C#CCOc1cc(C(=O)Nc2cc(OCCN)c3ccccc3n2)nc(C(=O)Nc2cc(OCCN)c3ccccc3n2)c1 | ATP luminescence | 72 h | 5.2 µM
C(C#CCC1CCCCC1)#CCC1CCCCC1 | MTT | 24 h | 117 µg/mL
CC(=O)c1ccc(-c2cccc(NC(=O)CCc3cccc4c3B(O)OC4)c2)cc1 | ATP luminescence | – | 1.27 µM
COC(=O)CN=c1scc(-c2ccccc2)n1-c1ccccc1[N+](=O)[O-] | MTT | 72 h | 6.02 µM
NCCCOc1cc(NC(=O)c2cc(OCCN)cc(C(=O)Nc3cc(OCCCN)c4ccccc4n3)n2)nc2ccccc12 | ATP luminescence | 72 h | 13.7 µM
CC(=O)O[C@H](C)C(=O)CCCCC[C@@H]1NC(=O)[C@H]2CCCN2C(=O)[C@H](Cc2ccccc2)NC(=O)C(C)(C)NC1=O | XTT | – | 0.119 µM
COc1cccc(Oc2ccccc2NC(=O)CNC(=O)c2c(C)cc(C)cc2C)c1 | – | – | 6.5 µM
COc1cccc(-c2cccc(NC(=O)CCc3cccc4c3B(O)OC4)c2)c1 | ATP luminescence | 72 h | 1.05 µM
Cc1c(O)c(=O)ccn1-c1ccc(C(=O)O)cc1 | MTT | 72 h | 600 µM
COc1cccc(C(=O)c2cc3c(-c4ccccc4)c(O)ccc3o2)c1 | – | – | 27 µM
CN(C)CCCOc1cc(NC(=O)c2cc(Cl)cc(C(=O)Nc3cc(OCCCN(C)C)c4ccccc4n3)n2)nc2ccccc12 | ATP luminescence | 72 h | 1.6 µM
COc1ccc(C(=O)c2cc3c(-c4ccccc4)c(O)ccc3o2)cc1 | – | – | 0.51 µM
O=C(Nc1cc(OCCN2CCCC2)c2ccccc2n1)c1cc(Cl)cc(C(=O)Nc2cc(OCCN3CCCC3)c3ccccc3n2)n1 | ATP luminescence | 72 h | 4.7 µM
CCCC(O)C#CC#CC(O)CCC (centres unmarked) | MTT | 24 h | 19.3 µg/mL
COc1cc(C(=O)Nc2cc(OC)c3ccccc3n2)nc(C(=O)Nc2cc(OC)c3ccccc3n2)c1 | ATP luminescence | 72 h | > 40 µM
COc1cc(C)c(-c2c(C)cc(OC)c3c(=O)cc(-c4ccc(C(F)(F)F)cc4)oc23)c2oc(-c3ccc(C(F)(F)F)cc3)cc(=O)c12 | MTT | 48 h | > 100 µM
O=C(Nc1cc(OCCN2CCCC2)c2ccccc2n1)c1cc(OCc2ccc(F)cc2)cc(C(=O)Nc2cc(OCCN3CCCC3)c3ccccc3n2)n1 | ATP luminescence | 72 h | 13 µM
COc1cc(OC)c2c(=O)cc(-c3ccc(C(F)(F)F)cc3)oc2c1 | MTT | 48 h | > 100 µM
